Measurements from ChEMBL document CHEMBL4270487, “The Berkeleylactones, Antibiotic Macrolides from Fungal Coculture” (J Nat Prod, 2017).
Values after ≈ are worked out from the molar mass of the structure shown. Active and inactive are the calls of the source. No cut-off for these calls is given here.

What was measured:
[1] = In-vitro inhibition of protein translation using pY71-sfGFP in PUREexpress in vitro protein synthesis system assessed as reduction in cell-free GFP protein translation at 50 uM measured every 20 mins for 2 hrs; format: functional
In short: (§1)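 Cell-free transcription-translation reactions were programmed with the pY71-sfGFP plasmid. The antibiotic solution was dried at the bottom of the tube before the reaction components were added. Erythromycin, josamycin and tylosin served as references at a final 50 μM. Reactions were incubated at 37 °C, with GFP fluorescence (excitation 488 nm, emission 520 nm) read every 20 min for 2 h.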

[2] = system: Ribosome; test: Induction of ribosome stalling assessed as induction of stalling of ribosome at ermBL ORF at 50 uM by extension inhibition assay
In short: (§2)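 Primer extension inhibition was run on an ermBL gene template following the published procedure. Erythromycin, josamycin and tylosin were included in the reaction as references at 50 μM. The test agent was present at 50 or 250 μM.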

[3] = system: Staphylococcus aureus; test: Antibiotic activity against methicillin-resistant Staphylococcus aureus isolate CAIRD142 by broth microdilution assay or Alamar blue dye based colorimetric assay; format: functional
In short: (§3)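 Minimum inhibitory concentration (MIC) by broth microdilution following CLSI standards, with Alamar Blue as the colorimetric reporter. Test compounds were made up as 50 mM stocks in DMSO and serially diluted 2-fold in the test wells. The top final well concentration was 500 μM (500, 250, 125, 64, 32, 16, 8, 4, 2, 1 μM, etc.).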

[4] = system: Staphylococcus aureus; test: Antibiotic activity against methicillin-resistant Staphylococcus aureus isolate CAIRD148 by broth microdilution assay or Alamar blue dye based colorimetric assay; format: functional; in short: as §3
[5] = system: Staphylococcus aureus; test: Antibiotic activity against methicillin-resistant Staphylococcus aureus isolate CAIRD116 by broth microdilution assay or Alamar blue dye based colorimetric assay; format: functional; in short: as §3
[6] = system: Streptococcus pyogenes; test: Antibiotic activity against Streptococcus pyogenes by broth microdilution assay or Alamar blue dye based colorimetric assay; format: functional
In short: (§4)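 Broth microdilution following CLSI standards, read colorimetrically with Alamar Blue. Test compounds were made as 50 mM stocks in DMSO, then serially diluted 2-fold in the test wells from a top final concentration of 500 μM (500, 250, 125, 64, 32 μM and lower). The MIC was taken from this dilution series.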

[7] = system: Candida albicans; test: Antibiotic activity against Candida albicans by broth microdilution assay or Alamar blue dye based colorimetric assay; format: functional
[8] = target: Stromelysin-1 (Homo sapiens, UniProt P08254); test: Inhibition of MMP3 (unknown origin)
[9] = system: CCRF-CEM; test: Growth inhibition of human CCRF-CEM cells at 10 uM incubated for 48 hrs by SRB assay; format: functional; conditions: read-out: GI
[10] = system: Nakaseomyces glabratus; test: Antibiotic activity against Candida glabrata by broth microdilution assay or Alamar blue dye based colorimetric assay; format: functional
[11] = system: Staphylococcus aureus; test: Antibiotic activity against Staphylococcus aureus 13709 by broth microdilution assay or Alamar blue dye based colorimetric assay; format: functional; in short: as §4
[12] = system: Bacillus subtilis; test: Antibiotic activity against Bacillus subtilis by broth microdilution assay or Alamar blue dye based colorimetric assay; format: functional; in short: as §4
[13] = system: Bacillus anthracis; test: Antibiotic activity against Bacillus anthracis by broth microdilution assay or Alamar blue dye based colorimetric assay; format: functional; in short: as §3
[14] = system: RPMI-8226; test: Growth inhibition of human RPMI8226 cells at 10 uM incubated for 48 hrs by SRB assay; format: functional; conditions: RPMI-8226, 48 h, read-out: GI
[15] = system: Staphylococcus aureus; test: Antibiotic activity against methicillin-resistant Staphylococcus aureus isolate NE277 by broth microdilution assay or Alamar blue dye based colorimetric assay; format: functional; in short: as §3
[16] = system: K562; test: Growth inhibition of human K562 cells at 10 uM incubated for 48 hrs by SRB assay; format: functional; conditions: K562, 48 h, read-out: GI
[17] = system: RPMI-8226; test: Cytotoxicity human RPMI8226 cells assessed as cell lethality at 10 uM incubated for 48 hrs by SRB assay; format: functional
In short: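 Single-dose (10 μM) screen run by the NCI Developmental Therapeutics Program across its 60 cell-line panel. Read as percent growth inhibition.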

[18] = system: Ribosome; test: Induction of ribosome stalling (unknown origin) assessed as induction of stalling of ribosome at ermBL ORF at 250 uM by extension inhibition assay; in short: as §2
[19] = In-vitro inhibition of protein translation using pY71-sfGFP in PUREexpress in vitro protein synthesis system assessed as reduction in cell-free GFP protein translation at 250 uM measured every 20 mins for 2 hrs; format: functional; in short: as §1

Sequence of Stromelysin-1 (P08254 whole entry): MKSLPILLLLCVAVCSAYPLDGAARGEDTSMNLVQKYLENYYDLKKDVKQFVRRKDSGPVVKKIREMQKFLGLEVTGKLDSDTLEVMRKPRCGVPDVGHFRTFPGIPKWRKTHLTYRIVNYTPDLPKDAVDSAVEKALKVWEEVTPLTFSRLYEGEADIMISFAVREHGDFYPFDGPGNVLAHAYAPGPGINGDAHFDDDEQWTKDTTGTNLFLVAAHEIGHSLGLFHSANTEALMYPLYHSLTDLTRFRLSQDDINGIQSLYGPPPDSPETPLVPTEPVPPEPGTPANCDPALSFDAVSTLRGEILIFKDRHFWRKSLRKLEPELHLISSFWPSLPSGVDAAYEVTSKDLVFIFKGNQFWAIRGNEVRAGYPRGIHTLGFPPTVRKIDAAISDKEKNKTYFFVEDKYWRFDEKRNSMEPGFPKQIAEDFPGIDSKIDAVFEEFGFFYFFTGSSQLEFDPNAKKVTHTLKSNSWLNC

| SMILES | translation inhibition (active/not active) [1] | Activity [2] | MIC [3] | MIC [4] | MIC [5] | MIC [6] [µM] | MIC [7] [µM] | MIC [10] [µM] | MIC [11] [µM] | MIC [12] [µM] | MIC [13] [µM] | further results |
| --- | --- | --- | --- | --- | --- | --- | --- | --- | --- | --- | --- | --- |
| CC[C@H]1OC(=O)C[C@@H](O)[C@H](C)[C@@H](O[C@@H]2O[C@H](C)[C@@H](O[C@H]3C[C@@](C)(O)[C@@H](O)[C@H](C)O3)[C@H](N(C)C)[C@H]2O)[C@@H](CC=O)C[C@@H](C)C(=O)/C=C/C(C)=C/[C@@H]1CO[C@@H]1O[C@H](C)[C@@H](O)[C@@H](OC)[C@H]1OC | Active | Active | – | – | – | – | – | – | – | – | – | – |
| CC[C@H]1OC(=O)[C@H](C)[C@@H](O[C@H]2C[C@@](C)(OC)[C@@H](O)[C@H](C)O2)[C@H](C)[C@@H](O[C@@H]2O[C@H](C)C[C@H](N(C)C)[C@H]2O)[C@](C)(O)C[C@@H](C)C(=O)[C@H](C)[C@@H](O)[C@]1(C)O [ERYTHROMYCIN] | Active | Active | > 32 µg/mL | > 32 µg/mL | > 32 µg/mL | – | – | – | – | – | – | – |
| C[C@H]1c2cccc(O)c2C(=O)C2=C(O)[C@]3(O)C(=O)C(C(N)=O)=C(O)[C@@H](N(C)C)[C@@H]3[C@@H](O)[C@@H]21.O [DOXYCYCLINE] | – | – | 16 µg/mL | 0.25 µg/mL | 8 µg/mL | – | – | – | – | – | – | – |
| C[C@H]1COc2c(N3CCN(C)CC3)c(F)cc3c(=O)c(C(=O)O)cn1c23.C[C@H]1COc2c(N3CCN(C)CC3)c(F)cc3c(=O)c(C(=O)O)cn1c23.O [LEVOFLOXACIN] | – | – | 0.25 µg/mL | > 16 µg/mL | > 16 µg/mL | – | – | – | – | – | – | – |
| CCC[C@@H]1C[C@@H](C(=O)N[C@@H]([C@H]2O[C@H](SC)[C@H](O)[C@@H](O)[C@H]2O)[C@H](C)Cl)N(C)C1 [CLINDAMYCIN] | – | – | > 16 µg/mL | > 16 µg/mL | > 16 µg/mL | – | – | – | – | – | – | – |
| C[C@H]1OC(=O)/C=C/[C@@H](O)[C@@H](O)CCCCCCCC[C@@H]1O | – | – | – | – | – | 500 (≈ 150 µg/mL) | > 1000 | > 1000 | 64 (≈ 19.2 µg/mL) | > 1000 | 250 (≈ 75.1 µg/mL) | IC50 [8]: 150 µM; inhibition of growth at 10 µM [9]: 38% |
| C[C@@H]1CCCCCCCCC[C@H](OC(=O)CCC(=O)O)C(=O)/C=C/C(=O)O1 | – | – | 16 µM | 16 µM | 16 µM | 125 (≈ 47.8 µg/mL) | 250 (≈ 95.6 µg/mL) | 125 (≈ 47.8 µg/mL) | 8 (≈ 3.06 µg/mL) | 32 (≈ 12.2 µg/mL) | 16 (≈ 6.12 µg/mL) | IC50 [8]: 50 µM; inhibition of growth at 10 µM [14]: 48%; MIC [15]: 16 µM (≈ 6.12 µg/mL) |
| C[C@H]1OC(=O)/C=C/C(=O)[C@@H](OC(=O)CCC(=O)O)CCCCCCCC[C@@H]1O | – | – | – | – | – | 64 (≈ 25.5 µg/mL) | 125 (≈ 49.8 µg/mL) | 64 (≈ 25.5 µg/mL) | 16 (≈ 6.38 µg/mL) | 64 (≈ 25.5 µg/mL) | 16 (≈ 6.38 µg/mL) | inhibition of growth at 10 µM [16]: 46%; inhibition of growth at 10 µM [9]: 48% |
| C[C@@H]1CCCCCCCCC[C@H](OC(=O)CCC(=O)O)C(=O)C[C@@H](SC[C@@H](O)C(=O)O)C(=O)O1 | – | – | 32 µM | 16 µM | 32 µM | 250 (≈ 126 µg/mL) | > 250 | 64 (≈ 32.3 µg/mL) | 8 (≈ 4.04 µg/mL) | 64 (≈ 32.3 µg/mL) | 16 (≈ 8.07 µg/mL) | MIC [15]: 16 µM (≈ 8.07 µg/mL) |
| Cc1nnc(SCC2=C(C(=O)O)N3C(=O)[C@@H](NC(=O)Cn4cnnn4)[C@H]3SC2)s1 [CEFAZOLIN] | – | – | 256 µg/mL | 256 µg/mL | 256 µg/mL | – | – | – | – | – | – | – |
| C[C@@H]1CC(O)CCCCCCC[C@H](OC(=O)CCC(=O)O)C(=O)/C=C/C(=O)O1 (some centres not stated) | – | – | – | – | – | 125 (≈ 49.8 µg/mL) | > 1000 | > 1000 | 32 (≈ 12.8 µg/mL) | 250 (≈ 99.6 µg/mL) | 64 (≈ 25.5 µg/mL) | – |
| CO[C@@H]1[C@@H](O[C@@H]2O[C@H](C)[C@@H](O[C@H]3C[C@@](C)(O)[C@@H](OC(=O)CC(C)C)[C@H](C)O3)[C@H](N(C)C)[C@H]2O)[C@@H](CC=O)C[C@@H](C)[C@@H](O)/C=C/C=C/C[C@@H](C)OC(=O)C[C@H]1OC(C)=O | Active | Active | – | – | – | – | – | – | – | – | – | – |
| C[C@@H]1CCCCCCCCC[C@H](O)C(=O)C[C@@H](SC[C@@H](O)C(=O)O)C(=O)O1 | inactive | inactive | 4 µM | 2 µM | 2 µM | 8 (≈ 3.24 µg/mL) | 64 (≈ 25.9 µg/mL) | 16 (≈ 6.47 µg/mL) | 2 (≈ 0.809 µg/mL) | 32 (≈ 12.9 µg/mL) | 8 (≈ 3.24 µg/mL) | Activity [17]: 2.4%; inhibition of growth at 10 µM [16]: 85%; IC50 [8]: 100 µM; Activity [18]: inactive; inhibition [19]: inactive; MIC [15]: 2 µM (≈ 0.809 µg/mL) |
